Measurements published in ChEMBL document CHEMBL4118110, “The identification of inhibitory compounds of Rickettsia prowazekii methionine aminopeptidase for antibacterial applications” (Bioorg Med Chem Lett, 2018).

Assay: Inhibition of Rickettsia prowazekii N-terminal His6-tagged methionine aminopeptidase 1 expressed in Escherichia coli DLB3 Rosetta cells at 10 uM using Met-AMC as substrate preincubated for 1 hr followed by 30 mins incubation after substrate addition measured after 90 mins in presence of MnCl2 by fluorescence assay relative to control
How it was run: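 Recombinant R. prowazekii MetAP with Mn(II) as the metal cofactor. Met-AMC substrate; release of free AMC is followed by fluorescence (excitation 360 nm, emission 460 nm). Activity is the slope of fluorescence versus time, compared with an uninhibited control.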

`O=C(O)c1cnc2ccccc2c1O` and `O=C(O)c1cc(-c2ccccn2)nc2ccccc12` cannot be ordered by inhibition: 13 to 55% for the first, 37 to 55% for the second.

`O=C(O)c1cnc(-c2cccc(Cl)c2)o1` and `O=C(O)c1ccc(CSc2ccc(Cl)cc2)o1` cannot be ordered by inhibition: 1 to 37% for the first, 20 to 28% for the second.

`N#Cc1ccccc1CSc1nnc(N)[nH]1` and `Nc1nnc(SCCc2ccccc2)[nH]1` cannot be ordered by inhibition: 27 to 28% for the first, 14 to 42% for the second.

`CC(N)c1nnc(-c2ccccc2)o1` (centres undefined) and `Cc1ccc(-c2nnc(C(C)N)o2)cc1` (centres undefined) cannot be ordered by inhibition: 1 to 32% for the first, 21 to 49% for the second.

`CCc1nnc(SCC(=O)c2ccc(C)cc2C)[nH]1` and `CCc1n[nH]c(SCC(=O)c2cc(C)ccc2C)n1` cannot be ordered by inhibition: 14 to 45% for the first, 11 to 43% for the second.

`O=C(Nc1ccccc1)C(=O)Nc1ccccc1` and `O=C(CSc1nnc[nH]1)Nc1ccccc1` cannot be ordered by inhibition: 2 to 39% for the first, 2 to 60% for the second.

First: O=C1CCC(c2ccccc2O)=NN1
Second: O=C(O)C1=NN(c2ccccc2)C(=O)CC1
The inhibition of the first is higher: 51 to 54% for the first, 14 to 39% for the second.

`Cc1cc(C(=O)O)n[nH]1` and `CN(C)Cc1cc(C(=O)O)no1` cannot be ordered by inhibition: 34 to 42% for the first, 2 to 60% for the second.

`O=C(O)c1ccc(S(=O)(=O)N2CCOCC2)o1` and `O=C(O)c1ccc(CSc2nnc[nH]2)o1` cannot be ordered by inhibition: 8 to 67% for the first, 16 to 21% for the second.

`COc1ccccc1-c1cc(C(=O)O)no1` and `O=C(O)c1ccc(-c2ccccc2Cl)s1` cannot be ordered by inhibition: 33 to 48% for the first, 1 to 48% for the second.

`S=c1nc(-c2ccccn2)cc[nH]1` and `c1ccc(-c2nc3ccccc3o2)nc1` cannot be ordered by inhibition: 32 to 75% for the first, 1 to 46% for the second.

`O=c1[nH]c2cccc3c2n(c1=O)CCO3` and `O=C(O)c1cc(=O)c2ccccc2[nH]1` cannot be ordered by inhibition: 24 to 32% for the first, 7 to 59% for the second.

`Cc1ccccc1NC(=O)CSc1nnc[nH]1` and `CCc1ccc(NC(=O)CSc2nnc[nH]2)cc1` cannot be ordered by inhibition: 26 to 64% for the first, 18 to 60% for the second.

`O=C(NCCCCl)C(=O)NCCCCl` and `COCCCn1cnc2sc(C(=O)O)c(C)c2c1=O` cannot be ordered by inhibition: 8 to 43% for the first, 7 to 22% for the second.

`O=C(NCc1ccccn1)c1ccc2[nH]c(=O)c(=O)[nH]c2c1` and `O=C(O)c1cc(-c2ccccn2)nc2ccc(F)cc12` cannot be ordered by inhibition: 36 to 40% for the first, 29 to 61% for the second.

Compared with `Nc1cccc(-c2cnc(-c3ccccn3)s2)c1`, `Cc1ccc2nc(-c3ccccn3)c(C(=O)O)cc2c1` is lower in inhibition: 30 to 36% for the first, 1 to 13% for the second.

`Cc1nc2ccccc2n1Cc1ccc(C(=O)O)o1` and `O=C(O)c1ccc(Cn2cnc3ccccc32)o1` cannot be ordered by inhibition: 10 to 21% for the first, 9 to 23% for the second.

First: CCn1nc(C(=O)O)c2ccccc2c1=O
Second: O=C(O)c1n[nH]c2ccccc12
The inhibition of the first is lower: 19 to 26% for the first, 35 to 36% for the second.

First: CC(C)c1ccc(CSc2nnc(N)[nH]2)cc1
Second: Nc1nnc(SCc2ccc(F)cc2)[nH]1
The inhibition of the first is higher: 48 to 90% for the first, 1 to 18% for the second.

First: COc1ccc(OCc2ccc(C(=O)O)o2)cc1
Second: O=Cc1ccc(OCc2ccc(C(=O)O)o2)cc1
The inhibition of the first is lower: 1 to 37% for the first, 40 to 59% for the second.

`C1CCc2nnc(-c3nnc4n3CCCCC4)n2CC1` and `Cc1n[nH]c(O)c1C1=NCCCCC1` cannot be ordered by inhibition: 1 to 60% for the first, 4 to 65% for the second.

Compared with `Cc1c(C(=O)O)sc2nc[nH]c(=O)c12`, `C=CCn1cnc2sc(C(=O)O)c(C)c2c1=O` is lower in inhibition: 44 to 51% for the first, 8 to 20% for the second.

First: Nc1n[nH]c(SCc2cccc(Br)c2)n1
Second: c1ccc(CSc2n[nH]c(-c3ccco3)n2)cc1
The inhibition of the first is higher: 55 to 64% for the first, 13 to 16% for the second.

`Cc1nnc(SCC(=O)c2cccc3ccccc23)[nH]1` and `Cc1nnc(SCC(=O)c2ccc(C(C)C)cc2)[nH]1` cannot be ordered by inhibition: 38 to 67% for the first, 1 to 41% for the second.

Compared with `Cc1c(C(=O)O)sc2nc3n(c(=O)c12)CCC3`, `Cc1c(C(=O)O)sc2ncn(CC3CCCO3)c(=O)c12` (centres undefined) is lower in inhibition: 34 to 50% for the first, 10 to 24% for the second.

First: Nc1nnc(SCC(=O)OCc2ccccc2)[nH]1
Second: Nc1nnc(SCC(=O)OCCOc2ccccc2)[nH]1
The inhibition of the first is lower: 20 to 34% for the first, 47 to 56% for the second.

`CCOC(=O)CSc1n[nH]c(-c2ccco2)n1` and `CN(C)C(=O)CSc1n[nH]c(-c2ccco2)n1` cannot be ordered by inhibition: 1 to 51% for the first, 1 to 3% for the second.

`Cc1ccc(-c2noc(-c3ccccc3N)n2)cc1` and `Nc1ccccc1-c1nc(-c2ccc(F)cc2)no1` cannot be ordered by inhibition: 2 to 52% for the first, 1 to 44% for the second.

Compared with `O=C(O)c1ccc(COc2ccc3ccc(=O)oc3c2)o1`, `Cc1ccc(SCc2ccc(C(=O)O)o2)cc1` is lower in inhibition: 14 to 21% for the first, 4 to 9% for the second.

Compared with `Cc1cc(O)c2c(c1Cl)C(=O)C=CC2=O`, `Cc1cc(C)nc(SCc2ccc(C(=O)O)o2)n1` is lower in inhibition: 31 to 66% for the first, 9 to 11% for the second.

`O=C(O)c1ccc(C2=NCc3ccccc3N2)o1` and `NNC(=O)c1ccc(-c2ccc(Cl)cc2)o1` cannot be ordered by inhibition: 7 to 63% for the first, 10 to 41% for the second.

`O=C(O)C1Cc2c([nH]c3ccccc23)CN1` (centres undefined) and `c1ccc2[nH]c(C3CCCN3)nc2c1` (centres undefined) cannot be ordered by inhibition: 17 to 19% for the first, 6 to 23% for the second.

`CC(C)CC(N)c1nnc2ccccn12` (centres undefined) and `Cc1cc(C)n2c(C(N)CC(C)C)nnc2n1` (centres undefined) cannot be ordered by inhibition: 22 to 61% for the first, 6 to 23% for the second.

`COc1ccc(Cl)cc1-c1nnc(S)[nH]1` and `Nc1nnc(SCC(=O)Nc2ccc(Cl)cc2)[nH]1` cannot be ordered by inhibition: 20 to 65% for the first, 19 to 38% for the second.

Compared with `COc1ccccc1NC(=O)CSc1nc[nH]n1`, `COc1ccccc1NC(=O)CSc1nnc(C)[nH]1` is lower in inhibition: 19 to 52% for the first, 1 to 15% for the second.

`Nc1[nH]n(-c2ccccc2)c(=O)c1C1=NCCCCC1` and `O=C1C(Cl)=C(N2CCCCC2)C(=O)c2ccccc21` cannot be ordered by inhibition: 2 to 35% for the first, 12 to 46% for the second.

`CC(=O)c1c(O)nc2ccccn12` and `O=C(O)c1nc(C2CC2)n2ccccc12` cannot be ordered by inhibition: 16 to 43% for the first, 40 to 68% for the second.

`Cc1ccc(Sc2ccc(C(=O)O)o2)cc1` and `O=C(O)c1ccc(Sc2ccc(Br)cc2)o1` cannot be ordered by inhibition: 27 to 62% for the first, 1 to 48% for the second.

`Cc1ccc(C2NC(C(=O)O)CS2)cc1` (centres undefined) and `Cc1ccc(-c2cc(C(=O)O)nn2C)cc1` cannot be ordered by inhibition: 1 to 74% for the first, 42 to 45% for the second.

Compared with `O=C(O)C1CCCN1C(=O)c1ccco1` (centres undefined), `C1=C(c2ccccc2)Nc2ncnn2C1c1ccco1` (centres undefined) is higher in inhibition: 7 to 9% for the first, 23 to 32% for the second.

`Nc1nnc(SCC(=O)c2ccc(O)cc2O)[nH]1` and `Cc1nnc(SCC(=O)c2ccc(C)c(C)c2)[nH]1` cannot be ordered by inhibition: 2 to 19% for the first, 10 to 24% for the second.

`COc1cccc(-c2nnc(CN)o2)c1` and `Cc1nnc(CN)o1` cannot be ordered by inhibition: 1 to 33% for the first, 13 to 32% for the second.

`CCc1n[nH]c(SCC(=O)c2ccc(C)c(C)c2)n1` and `CCc1n[nH]c(SCC(=O)NCCc2ccccc2)n1` cannot be ordered by inhibition: 5 to 38% for the first, 1 to 15% for the second.

`Nc1ccncc1-c1ccc(C(=O)O)s1` and `NC(=O)c1nc(-c2ccccc2)oc1Cl` cannot be ordered by inhibition: 12 to 58% for the first, 4 to 59% for the second.

`Cc1ccc(OCCCCSc2nnc(N)[nH]2)cc1` and `CC(C)Oc1ccc(CCSc2nnc(N)[nH]2)cc1` cannot be ordered by inhibition: 45 to 65% for the first, 47 to 53% for the second.

First: COc1ccc(OCCSc2n[nH]c(N)n2)cc1
Second: COc1ccc(C(=O)CSc2n[nH]c(N)n2)cc1
The inhibition of the first is lower: 27 to 32% for the first, 32 to 58% for the second.

`CCSc1nnc([C@@H]2CCCN2)o1` and `CCCOC(=O)CSc1nnc(N)[nH]1` cannot be ordered by inhibition: 1 to 34% for the first, 15 to 36% for the second.

`COc1ccc(-c2nnc3c(N)cccn23)cc1` and `COc1ccccc1C1CC(c2cc(F)ccc2O)=NN1` (centres undefined) cannot be ordered by inhibition: 13 to 23% for the first, 1 to 57% for the second.

`O=C(O)C(Sc1nnc[nH]1)c1ccccc1` (centres undefined) and `CC(Sc1nnc(N)[nH]1)C(=O)OCc1ccccc1` (centres undefined) cannot be ordered by inhibition: 3 to 41% for the first, 37 to 54% for the second.

First: Cc1ccc(-n2nnc(C(=O)O)c2C)cc1C
Second: C=C(C)Cn1cnc2sc(C(=O)O)c(C)c2c1=O
The inhibition of the first is higher: 41% for the first, 8 to 33% for the second.

First: CCc1nnc(SCC(=O)c2ccc([N+](=O)[O-])cc2)[nH]1
Second: NC(=O)c1ccccc1N
The inhibition of the first is higher: 75 to 81% for the first, 1 to 33% for the second.

First: COc1ccc(N2C(=O)CCC2=O)cc1S(=O)(=O)Nc1cccc2cccnc12
Second: Cc1c(C(=O)O)sc2[nH]c(=S)[nH]c(=O)c12
The inhibition of the first is lower: 14 to 36% for the first, 45 to 46% for the second.
